Test results as given in ChEMBL document CHEMBL1135243, “Evaluation of morphogenic regulatory activity of farnesoic acid and its derivatives against Candida albicans dimorphism” (Bioorg Med Chem Lett, 2002).
≈ marks a conversion by molar mass, not a printed value.

How the values were obtained:
[1] = system: Candida albicans; assay: In vitro inhibition of yeast-to-hypha transition in candida albicans; type: functional, organism-based
[2] = system: Candida albicans; assay: In vitro inhibition of yeast cell growth of candida albicans; type: functional, organism-based
[3] = system: Candida albicans; assay: In vitro inhibition of yeast cell growth of candida albicans; No inhibition; type: functional, organism-based
[4] = system: Candida albicans; assay: In vitro inhibition of yeast-to-hypha transition in candida albicans; No inhibition; type: functional, organism-based
[5] = system: Candida albicans; assay: In vitro inhibition of yeast cell growth of candida albicans at a concentration of 100 ug/mL; type: functional
[6] = system: Candida albicans; assay: In vitro inhibition of yeast-to-hypha transition in candida albicans at a concentration of 100 ug/mL; type: functional
Outline: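 C. albicans ATCC 10231 grown 48 h at 30 °C in YPD, washed twice in sterile water. DMSO stocks diluted in glucose salts (GS) medium, final DMSO below 0.5%. Cells at 10^5 cells/mL in GS with compound, 4 h at 37 °C. Yeast vs hypha (germ tube) percentages counted microscopically on 200 cells from triplicate dishes, relative to 0.5% DMSO control. Highest concentration tested.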

Row | IC50 [4] [µg/mL] | SMILES | IC50 [3] [µg/mL] | further results
1 | > 100 | CNC(=O)/C=C(\C)CC/C=C(\C)CCC=C(C)C | > 100 | –
2 | > 100 | COC(=O)/C=C(\C)CC/C=C(\C)CCC=C(C)C | > 100 | –
3 | > 100 | C=CCNC(=O)/C=C(\C)CC/C=C(\C)CCC=C(C)C | > 100 | –
4 | > 100 | CC(C)=CCC/C(C)=C/CC/C(C)=C/C(=O)OCC=C(C)C | > 100 | –
5 | > 100 | C=CCOC(=O)/C=C(\C)CC/C=C(\C)CCC=C(C)C | > 100 | –

More lines, now with the values behind:

Row | SMILES | IC50 [4] [µg/mL] | IC50 [3] [µg/mL] | further results
6 | CC(C)=CCC/C(C)=C/CC/C(C)=C/C(=O)N1CCOCC1 | – | – | IC50 [1]: 41 µg/mL (≈ 134 µM); IC50 [2]: 87.5 µg/mL (≈ 286 µM)
7 | CC(C)=CCC/C(C)=C/CC/C(C)=C/C(=O)N(C)C | – | – | IC50 [1]: 16.9 µg/mL (≈ 64.3 µM); IC50 [2]: 43.7 µg/mL (≈ 166 µM)
8 | CC(C)=CCC/C(C)=C/CC/C(C)=C/C(=O)OC/C=C(\C)CCC=C(C)C | > 100 | > 100 | –
9 | CC(C)=CCC/C(C)=C/CC/C(C)=C/C(=O)OC/C=C/c1ccccc1 | > 100 | > 100 | –
10 | CC(C)=CCC/C(C)=C/CC/C(C)=C/C(=O)O | – | > 100 | IC50 [1]: 4.56 µg/mL (≈ 19.3 µM)
11 | CC(C)=CCC/C(C)=C/CC/C(C)=C/CO [FARNESOL] | – | – | IC50 [1]: 2.82 µg/mL (≈ 12.7 µM); inhibition at 100 µg/mL [5]: 35%
12 | CC(C)=CCC/C(C)=C/CC/C(C)=C/C(N)=O | – | – | IC50 [1]: 20.7 µg/mL (≈ 88 µM); IC50 [2]: 26.3 µg/mL (≈ 112 µM)
13 | CC(C)=CCC/C(C)=C/C(=O)O | > 100 | – | inhibition at 100 µg/mL [5]: 57%
14 | CC(C)=CCC/C(C)=C/CC/C(C)=C\C(=O)O | – | > 100 | inhibition at 100 µg/mL [6]: 18%
15 | CC(C)=CCC/C(C)=C/CC/C(C)=C/CC/C(C)=C/C(=O)O [GERANYLGERANOIC ACID] | > 100 | > 100 | –
16 | CC(C)=CCC/C(C)=C/CC/C(C)=C/COC(=O)/C=C(\C)CC/C=C(\C)CCC=C(C)C | > 100 | > 100 | –
17 | CC(C)=CCC/C(C)=C/CC/C(C)=C/C(=O)OCc1ccccc1 | > 100 | > 100 | –
